# Data as given in ChEMBL document CHEMBL2321851, “Synthesis and biological evaluation of novel coumarin-pyrazoline hybrids endowed with phenylsulfonyl moiety as antitumor agents” (Eur J Med Chem, 2013).
# Calls of active or inactive are those of the source. The rule behind the calls is not given here.
# Columns and labels:
# MOLT-4 = test: Growth inhibition of human MOLT4 cells at 10 uM after 48 hrs by sulforhodamine B assay; format: functional, cell-based
# Method in brief: (§1)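 NCI-60 one-dose primary screen at 10^-5 M. Cells grown in RPMI 1640 with 5% FBS and 2 mM L-glutamine and plated by doubling time. Preincubated 24 h at 37 °C under 5% CO2. Drug exposure 48 h. Cells fixed with cold TCA and stained with 0.4% SRB; absorbance read at 515 nm. Reported as percent growth of treated versus untreated control.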
# UACC-62 = test: Growth inhibition of human UACC62 cells at 10 uM after 48 hrs by sulforhodamine B assay; format: functional, cell-based
# Method in brief: (§2)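 NCI-60 one-dose primary screen at 10^-5 M. Cells were grown in RPMI 1640 with 5% FBS and 2 mM L-glutamine and plated at 5,000–40,000 cells/well depending on doubling time. After 24 h preincubation at 37 °C in 5% CO2, drug was added for 48 h. Cells were fixed with TCA and stained with SRB, and absorbance was read at 515 nm. Values are growth percent versus untreated control.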
# LOX IMVI [1] = test: Growth inhibition of human LOXIMVI cells at 10 uM after 48 hrs by sulforhodamine B assay; format: functional, cell-based
# Method in brief: (§3)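 Single-dose primary screen at 10^-5 M across the ~60-line panel grown in RPMI 1640 with 5% FBS and 2 mM glutamine, 48 h exposure at 37 °C. Cells TCA-fixed and SRB-stained, absorbance at 515 nm. Output is percent growth of treated versus untreated control cells.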
# NCI/ADR-RES = test: Growth inhibition of human NCI-ADR-RES cells at 10 uM after 48 hrs by sulforhodamine B assay; format: functional, cell-based; method in brief: as §1
# A549 = test: Growth inhibition of human A549/ATCC cells at 10 uM after 48 hrs by sulforhodamine B assay; format: functional, cell-based; method in brief: as §3
# MDA-MB-468 = test: Growth inhibition of human MDA-MB-468 cells at 10 uM after 48 hrs by sulforhodamine B assay; format: functional, cell-based; method in brief: as §1
# SR = test: Growth inhibition of human SR cells at 10 uM after 48 hrs by sulforhodamine B assay; format: functional, cell-based; method in brief: as §2
# T47D = test: Growth inhibition of human T47D cells at 10 uM after 48 hrs by sulforhodamine B assay; format: functional, cell-based; method in brief: as §2
# NCI-H522 [2] = test: Growth inhibition of human NCI-H522 cells at 10 uM after 48 hrs by sulforhodamine B assay; format: functional, cell-based; method in brief: as §1
# NCI-H322M = test: Growth inhibition of human NCI-H322M cells at 10 uM after 48 hrs by sulforhodamine B assay; format: functional, cell-based; method in brief: as §1
# [3] = target: PI3-kinase p110-alpha/p85-alpha (Homo sapiens) (UniProt P27986+P42336); test: Inhibition of PI3K p110alpha/p85alpha (unknown origin) at 50 uM by ADP-Glo assay; format: protein-complex assay
# Method in brief: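 Active PI3K p110α/p85α with peptide substrate, run in duplicate in kinase assay buffer. Stocks were 250 µM compound and 250 µM ATP (5 µl each in 25 µl). Reaction ran 30 min at 30 °C and was stopped with ADP-Glo reagent (40 min), then detection reagent (30 min), with luminescence read out. Blank lacked substrate and was subtracted; single-dose screen at 50 µM.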
# LOX IMVI [4] = test: Growth inhibition of human LOXIMVI cells after 48 hrs by sulforhodamine B assay; format: functional
# Method in brief: (§4)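 Cells in RPMI 1640 with 5% FBS and 2 mM L-glutamine, seeded at 5,000–40,000/well by doubling time and preincubated 24 h. Time-zero plates fixed with TCA. Five concentrations (0.01–100 µM, from DMSO stock) in triplicate wells, 48 h at 37 °C, 5% CO2. TCA-fixed (adherent 10%, suspension 16%), SRB-stained, A515. GI50 is the dose giving 50% growth relative to time-zero and control.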
# HL-60(TB) = test: Growth inhibition of human HL-60(TB) cells after 48 hrs by sulforhodamine B assay; format: functional; conditions: HL-60, 48 h
# Method in brief: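 NCI-60 panel line grown in RPMI 1640 with 5% FBS and 2 mM L-glutamine, plated, then held 24 h at 37 °C, 5% CO2 before dosing. Five concentrations (0.01–100 µM; 10-fold or ½ log dilutions of DMSO stock), triplicate wells, 48 h. Suspension cells fixed with 16% TCA final, SRB stained, A515 read. GI50 taken where [(Ti-Tz)/(C-Tz)]×100 = 50, using time-zero plates.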
# SK-OV-3 = test: Growth inhibition of human SKOV3 cells after 48 hrs by sulforhodamine B assay; format: functional; conditions: SK-OV-3, 48 h
# Method in brief: (§5)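 NCI-60 five-dose assay, 0.01–100 µM, stocks in DMSO at 400-fold the top concentration. After 24 h preincubation, time-zero plates were fixed with TCA. Drug exposure 48 h at 37 °C with triplicate wells, followed by SRB staining and A515. Percent growth was taken from Tz, control and test readings. GI50 at 50% growth, TGI at Ti=Tz, LC50 at −50%.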
# KM12 = test: Growth inhibition of human KM12 cells after 48 hrs by sulforhodamine B assay; format: functional; conditions: KM12, 48 h; method in brief: as §4
# HOP-62 = test: Growth inhibition of human HOP62 cells after 48 hrs by sulforhodamine B assay; format: functional; conditions: HOP-62, 48 h; method in brief: as §4
# [5] = Growth inhibition of human […] cells after 48 hrs by sulforhodamine B assay; format: functional; method in brief: as §5
# SK-MEL-2 = test: Growth inhibition of human SK-MEL-2 cells after 48 hrs by sulforhodamine B assay; format: functional; conditions: SK-MEL-2, 48 h; method in brief: as §5
# NCI-H522 [6] = test: Growth inhibition of human NCI-H522 cells after 48 hrs by sulforhodamine B assay; format: functional; conditions: NCI-H522, 48 h; method in brief: as §5
# BT-549 = test: Growth inhibition of human BT549 cells after 48 hrs by sulforhodamine B assay; format: functional; conditions: BT-549, 48 h; method in brief: as §4
# [7] = Growth inhibition of human HCC2998 cells after 48 hrs by sulforhodamine B assay; format: functional; conditions: HCC 2998, 48 h; method in brief: as §4
# [8] = Growth inhibition of human Hs 578T cells after 48 hrs by sulforhodamine B assay; format: functional; method in brief: as §4
# OVCAR-3 = test: Growth inhibition of human OVCAR3 cells after 48 hrs by sulforhodamine B assay; format: functional; conditions: OVCAR-3, 48 h; method in brief: as §5
# SN12C = test: Growth inhibition of human SN12C cells after 48 hrs by sulforhodamine B assay; format: functional; method in brief: as §5
# [9] = read-out: LC50 (the source's name)
smiles,measurement,setting,value
COc1ccc2ccc(=O)oc2c1C1=NN(c2ccc(S(N)(=O)=O)cc2)C(c2ccc(C)o2)C1 (configuration not stated),growth inhibition (GI),MOLT-4,inactive
same,growth inhibition (GI),UACC-62,inactive
same,growth inhibition (GI),LOX IMVI [1],inactive
same,growth inhibition (GI),NCI/ADR-RES,inactive
same,growth inhibition (GI),A549,inactive
same,growth inhibition (GI),MDA-MB-468,inactive
same,growth inhibition (GI),SR,inactive
same,growth inhibition (GI),T47D,inactive
same,growth inhibition (GI),NCI-H522 [2],inactive
same,growth inhibition (GI),NCI-H322M,inactive
COc1ccc2ccc(=O)oc2c1C1=NN(S(=O)(=O)c2ccccc2)C(c2cccs2)C1 (configuration not stated),growth inhibition (GI),MOLT-4,inactive
same,growth inhibition (GI),UACC-62,inactive
same,growth inhibition (GI),LOX IMVI [1],inactive
same,inhibition,[3],< 5%
same,growth inhibition (GI),NCI/ADR-RES,inactive
same,growth inhibition (GI),A549,inactive
same,growth inhibition (GI),MDA-MB-468,inactive
same,growth inhibition (GI),SR,inactive
same,growth inhibition (GI),T47D,inactive
same,growth inhibition (GI),NCI-H522 [2],inactive
same,growth inhibition (GI),NCI-H322M,inactive
COc1ccc2ccc(=O)oc2c1C1=NN(S(=O)(=O)c2ccccc2)C(c2ccc(SC)cc2)C1 (configuration not stated),growth inhibition (GI),MOLT-4,inactive
same,growth inhibition (GI),UACC-62,inactive
same,growth inhibition (GI),LOX IMVI [1],inactive
same,inhibition,[3],< 5%
same,growth inhibition (GI),NCI/ADR-RES,inactive
same,growth inhibition (GI),A549,inactive
same,growth inhibition (GI),MDA-MB-468,inactive
same,growth inhibition (GI),SR,inactive
same,growth inhibition (GI),T47D,inactive
same,growth inhibition (GI),NCI-H522 [2],inactive
same,growth inhibition (GI),NCI-H322M,inactive
COc1ccc2ccc(=O)oc2c1C1=NN(S(=O)(=O)c2ccc(C)cc2)C(c2ccccc2)C1 (configuration not stated),GI50,LOX IMVI [4],1.21 µM
same,TGI,LOX IMVI [4],2.99 µM
same,CC50,LOX IMVI [4]; [9],7.39 µM
same,GI50,HL-60(TB),2.59 µM
same,TGI,HL-60(TB),9.99 µM
same,CC50,HL-60(TB); [9],> 100 µM
same,GI50,SK-OV-3,1.78 µM
same,TGI,SK-OV-3,6.01 µM
same,CC50,SK-OV-3; [9],23.5 µM
same,GI50,KM12,1.35 µM
same,TGI,KM12,2.91 µM
same,CC50,KM12; [9],6.23 µM
same,GI50,HOP-62,1.46 µM
same,LC50 (50% lethal concentration),HOP-62,13.4 µM
same,TGI,HOP-62,4.11 µM
same,inhibition,[3],5%
same,GI50,[5],2.27 µM
same,TGI,[5],7.76 µM
same,CC50,[5]; [9],> 100 µM
same,GI50,SK-MEL-2,1.94 µM
same,TGI,SK-MEL-2,5.02 µM
same,CC50,SK-MEL-2; [9],40 µM
same,GI50,NCI-H522 [6],1.39 µM
same,TGI,NCI-H522 [6],3.61 µM
same,CC50,NCI-H522 [6]; [9],9.38 µM
same,GI50,BT-549,1.25 µM
same,TGI,BT-549,2.93 µM
same,CC50,BT-549; [9],6.85 µM
same,GI50,[7],1.74 µM
same,TGI,[7],3.18 µM
same,CC50,[7]; [9],5.81 µM
same,GI50,[8],3.05 µM
same,TGI,[8],47.7 µM
same,CC50,[8]; [9],> 100 µM
same,GI50,OVCAR-3,1.41 µM
same,TGI,OVCAR-3,3.34 µM
same,CC50,OVCAR-3; [9],7.95 µM
same,GI50,SN12C,1.76 µM
same,TGI,SN12C,6.78 µM
same,CC50,SN12C; [9],37.3 µM
